From ChEMBL document CHEMBL1121372, “Synthesis and antihypertensive activity of 5-amino-2-pyridinecarboxylic acid derivatives” (1980) come the findings set out here.

Assay [1] has as its system Canis familiaris. As to the kind of experiment: Antihypertensive activity in unanesthetized renal hypertensive dogs measured as Heart Rate (HR) (beats/min) at 100 mg per kg dose after peroral administration on day 4. The assay is classed as functional, Canis lupus familiaris. The settings on record: route oral. Put shortly:
(§1)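 Renal hypertensive dogs, unanesthetized. Test compound given orally once daily as a solid in a gelatin capsule. Blood pressure was taken at 1.5, 3, 6 and 24 h after each daily dose. Activity is the maximum change in mean blood pressure or heart rate over each daily session. Values are mean ± SE, with significance marked at p < 0.05.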

Assay [2] relates to Canis familiaris. The assay is described as follows: Antihypertensive activity in unanesthetized renal hypertensive dogs measured as Heart Rate (HR) (beats/min) at 100 mg per kg dose after peroral administration on day1 (p<0.05). Format: functional, Canis lupus familiaris. The note with it: route oral. The method, boiled down:
as §1

Assay [3] has as its system Rattus norvegicus. As to the kind of experiment: The compound was tested for antihypertensive effect in spontaneously hypertensive rat (SHR), expressed as fall in blood pressure (BP) at 25 mg/kg dose given orally. The note with it: route oral. The assay is classed as functional. Put shortly:
(§2)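 Male SHR, about 16 weeks old, with systolic pressure above 150 mmHg, held in restraint cages. Tail-cuff occlusion was raised to 250 mmHg and then lowered, after 1 h acclimation and at least 3 baseline readings. Dosing was by daily gavage in 3% cornstarch/5% PEG-400/Tween 80 for 2 or 4 days, with 4–6 rats per drug. Readings at 1, 2, 3 and 24 h; peak fall reported.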

The test system of assay [4] is Canis familiaris. The assay is described as follows: Antihypertensive activity in unanesthetized renal hypertensive dogs measured as mean Blood Pressure at 100 mg per kg dose after peroral administration on day 2. The settings on record: route oral. The assay is classed as functional, Canis lupus familiaris. The method, boiled down: as §1
The subject of assay [5] is Canis familiaris. The assay is described as follows: Antihypertensive activity in unanesthetized renal hypertensive dogs measured as Heart Rate (HR) (beats/min) at 100 mg per kg dose after peroral administration on day 2. The note with it: route oral. Format: functional, Canis lupus familiaris. The method, boiled down:
as §1

The test system of assay [6] is Canis familiaris. As to the kind of experiment: Antihypertensive activity in unanesthetized renal hypertensive dogs measured as mean Blood Pressure at 100 mg per kg dose after peroral administration on day 3. The assay is classed as functional, Canis lupus familiaris. The note with it: route oral. Put shortly: as §1
In assay [7] the test system is Canis familiaris. As to the kind of experiment: Antihypertensive activity in unanesthetized renal hypertensive dogs measured as Heart Rate (HR) (beats/min) at 100 mg per kg dose after peroral administration on day 3 p<0.05. The assay is classed as functional, Canis lupus familiaris. The note with it: route oral. The method, boiled down: as §1
In assay [8] the test system is Canis familiaris. As to the kind of experiment: Antihypertensive activity in unanesthetized renal hypertensive dogs measured as mean Blood Pressure at 100 mg per kg dose after peroral administration on day 4. Format: functional, Canis lupus familiaris. The note with it: route oral. The method, boiled down: as §1
Assay [9] concerns Rattus norvegicus. The assay is described as follows: Antihypertensive effect in spontaneously hypertensive rat (SHR), expressed as fall in blood pressure (BP) at 50 mg/kg dose given orally. The note with it: route oral. Format: functional. Put shortly:
as §2

For assay [10], the system named is Rattus norvegicus. As to the kind of experiment: The compound was tested for antihypertensive effect in spontaneously hypertensive rat (SHR), expressed as fall in blood pressure (BP) at 10 mg/kg dose given orally. The assay is classed as functional. The settings on record: route oral.
The subject of assay [11] is Canis familiaris. As to the kind of experiment: Antihypertensive activity in unanesthetized renal hypertensive dogs measured as mean Blood Pressure at 100 mg per kg dose after peroral administration on day1. The assay is classed as functional, Canis lupus familiaris. Further details: unit not given beside the values. The note with it: route oral. Put shortly:
as §1

The subject of assay [12] is Canis familiaris. As to the kind of experiment: Antihypertensive activity in unanesthetized renal hypertensive dogs measured as mean Blood Pressure at 100 mg per kg dose after peroral administration on day 2((p<0.05). The assay is classed as functional, Canis lupus familiaris. The settings on record: route oral. The method, boiled down: as §1
Assay [13] has as its system Canis familiaris. As to the kind of experiment: Antihypertensive activity in unanesthetized renal hypertensive dogs measured as Heart Rate (HR) (beats/min) at 100 mg per kg dose after peroral administration on day1. The assay is classed as functional, Canis lupus familiaris. The note with it: route oral. Put shortly: as §1
Assay [14] deals with Canis familiaris. The assay is described as follows: Antihypertensive activity in unanesthetized renal hypertensive dogs measured as Heart Rate (HR) (beats/min) at 100 mg per kg dose after peroral administration on day 3. The assay is classed as functional, Canis lupus familiaris. The note with it: route oral. The method, boiled down:
as §1

In assay [15] the test system is Rattus norvegicus. The assay is described as follows: The compound was tested for antihypertensive effect in spontaneously hypertensive rat (SHR), expressed as fall in blood pressure (BP) at 100 mg/kg dose given orally. Format: functional. The note with it: route oral. The method, boiled down: as §2
The test system of assay [16] is Rattus norvegicus. As to the kind of experiment: The compound was tested for antihypertensive effect in spontaneously hypertensive rat (SHR), expressed as fall in blood pressure (BP) at 50 mg/kg dose given orally; (3/3 dead). The assay is classed as functional.

With `O=C(O)c1ccc(NCc2ccccc2)cn1`, the HR in the assay with Canis familiaris [1] was determined as 48; in the assay with Canis familiaris [2], 74; in the assay with Canis familiaris [5], 61; in the assay on Canis familiaris [7], 52. Further, the figures for the BP in the assay with Rattus norvegicus [3], with Rattus norvegicus [9] and in the assay with Rattus norvegicus [10] were over 60 mmHg, over 80 mmHg and over 40 mmHg, respectively. The MBP in the assay with Canis familiaris [4] is -14; in the assay with Canis familiaris [6], -13; with Canis familiaris [8], -6; in the assay on Canis familiaris [11] it was -32.
`O=C(O)c1ccc(NCc2cccc(Cl)c2)cn1`: the MBP in the assay with Canis familiaris [12] was -9; in the assay on Canis familiaris [6], -4; with Canis familiaris [11], -15. Further, the “Maximum change in heart rate” value in the assay on Canis familiaris [13] is on record as 16. Besides, the HR in the assay on Canis familiaris [5] and in the assay on Canis familiaris [14] was 11 each time. In the assay with Rattus norvegicus [15], this compound registered a BP of over 60 mmHg.
In the assay with Rattus norvegicus [16], `O=C(O)c1ccc(NCC2CCCCC2)cn1` registered a BP of over 20 mmHg.
